# Screens deposited in PubChem by several laboratories.
# MC4R barr agon: activates human MC4R beta-arrestin recruitment; P32245; U2OS MC4R beta-arrestin complementation, luminescence; percent of melanotan II response, DMSO zero; activation, % at 8.9 µM; 360,000 tested, 0.98% active; AID 540308;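 active means activation above a per-plate cutoff, the mean activation of sample wells on that plate plus 3 SD, cut at about 8% in these data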
# Target sequence (P32245 whole entry, looked up): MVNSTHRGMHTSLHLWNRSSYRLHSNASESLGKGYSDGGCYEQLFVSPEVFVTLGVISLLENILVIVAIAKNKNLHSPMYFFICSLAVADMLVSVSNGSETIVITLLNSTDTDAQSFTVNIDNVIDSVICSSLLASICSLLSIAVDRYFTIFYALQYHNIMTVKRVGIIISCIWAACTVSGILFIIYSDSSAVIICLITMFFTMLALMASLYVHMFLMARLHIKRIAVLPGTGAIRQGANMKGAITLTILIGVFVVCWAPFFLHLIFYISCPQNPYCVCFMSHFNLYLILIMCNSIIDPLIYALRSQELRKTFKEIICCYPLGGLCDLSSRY
# MC4R antagonist: antagonists of human melanocortin 4 receptor (MC4R); P32245; MC4R-expressing cells, MTII-stimulated cAMP, LANCE TR-FRET; inhibition, % at 6.5 µM; 360,000 tested, 0.48% active; AID 540295;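 active means inhibition above its plate's cutoff, the mean of tested wells on that plate plus 3 SD, cut at about 29% in these data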;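 further: 0% = Melanotan II alone and 100% = Melanotan II plus saturating MCL0020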
#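 Material – human MC4R-expressing U2OS cells · Repeats – no replicates · Detection – TR-FRET with Eu-cAMP and labeled anti-cAMP, 671 nm · Times – compound 30 min, challenge 1 h, detection 1 h · Compound – single nominal compound dose of 6.5 µM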
# NALP3 yeast inh: inhibitors of NALP3 inflammasome in yeast. Yeast reconstituted NLRP3/ASC/caspase-1, beta-gal luminescence, 24 h. inhibition, % at 10 µM. 330,000 tested, 0.39% active. AID 2825;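 active means inhibition of 50% or more; inactive means inhibition below 50%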;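 further: plate controls were induced DMSO wells for no effect and uninduced yeast grown without galactose for full effect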
# Bfl-1 A1 inh: inhibitors of the anti-apoptotic protein A1, read as caspase activation | caspase activation, % (no concentration beside the values) | MEF A1-2A-BIM cells, Caspase-Glo 3/7 luminescence, 3 h; percent of clofoctol response, vehicle zero | 330,000 tested, 0.066% active;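 active means over half of replicate activation scores above 10%, or exactly half above 10 with the replicate mean above 10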
# NALP1 inh: blocks the NALP1 inflammasome reconstituted in yeast. 280,000 tested, 0.61% active. S. cerevisiae NALP1/ASC/caspase-1 growth, X-gal OD620, 72 h. AID 2071. inhibition, % at 10 µM; in the data active means inhibition mostly above about 24%, no sharp cut-off; inactive means mostly below about 32%
# Tb MetRS inh: Trypanosoma brucei MetRS inhibition; purified T. brucei MetRS, ATP depletion, Kinase-Glo luminescence; inhibition, % at 11.9 µM; 360,000 tested, 0.4% active; AID 624268;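 active means inhibition above a per-plate cutoff of the control wells' mean inhibition plus 3 SD, cut at about 5.5% in these data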;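 further: 0% = DMSO wells median and 100% = median of wells with control inhibitor compound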
#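 assay system = parasite MetRS enzyme | timing = 15 min preincubation, 2 h reaction, all 25 °C | evaluation = percent inhibition relative to median high and low control wells | medium = HEPES buffer containing pyrophosphatase, BSA, spermine, DTT | compound = single dose, 11.9 µM final nominal, 0.9% final DMSO | detection = Kinase-Glo luminescence, ATP depletion format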
# NALP3 yeast conf: NALP3 inhibition confirmation in yeast. shares compounds with NALP3 yeast inh. yeast expressing human NALP3, luminescence. inhibition, % at 10 µM. 1,300 tested, 81% active; in the data active means inhibition above about 48%
# Casp1 ASC ctr: caspase-1-ASC yeast counter-screen hit | shares compounds with NALP3 yeast inh | yeast expressing Caspase-1-ASC, luminescence counter screen | inhibition, % at 10 µM | 1,000 tested, 66% active | AID 488784
# NALP3 retest: retest-confirmed inhibitor of NALP3 in yeast. shares compounds with NALP3 yeast inh. yeast expressing human NALP3, luminescence read-out. inhibition, % at 10 µM. 1,000 tested, 53% active
# * marks the source's active call; other numbers are inactive results; · = not tested or not shown. This is a sample that favours compounds with a hit; in the whole collection about 2.5% have one here. Unless noted, no stated cut-off is given here; in the data, active means inhibition above about 50%; inactive means the rest.
SMILES,MC4R barr agon,MC4R antagonist,NALP3 yeast inh,Bfl-1 A1 inh,NALP1 inh,Tb MetRS inh,NALP3 yeast conf,Casp1 ASC ctr,NALP3 retest
CC(Oc1ccc(Br)cc1)C(=O)Nc1nc(-c2ccccn2)cs1 (centres undefined),-6,-8,51*,0,7,0,77*,89*,81*
Cc1ccccc1NC(=O)Nc1ccccn1,1,10,53*,-2,13,0,69*,47,33
Cc1cccc(NC(=O)c2sc3nc(-c4ccccc4)cn3c2C)n1,0,4,13,-2,43,0,·,·,·
Oc1c(I)cc(Cl)c2cccnc12,-2,2,59*,1,70*,-3,68*,72*,79*
COc1ccc(C)cc1S(=O)(=O)Nc1ccc(F)cc1,-3,5,5,0,13,-1,·,·,·
CC1(C(=O)NS(=O)(=O)C2CC2)CCCN(C(=O)C2(c3ccc(Cl)cc3)CCCC2)C1 (centres undefined),0,6,·,·,·,1,·,·,·
COc1ccc(N(C)C(=O)c2sc(Cl)nc2C)cc1,2,17,23,-1,10,0,·,·,·
N#C/C(=C\c1cccc(Br)c1)C(=O)N1CCCCC1,0,9,60*,0,26,0,58*,68*,50*
CCSc1nnc(NC(=O)C2CCCCC2)s1,0,5,61*,-1,13,-1,79*,67*,61*
Cc1ccc(Cl)cc1NC(=O)c1cnn2c1NC(c1ccco1)CC2C(F)(F)F (centres undefined),0,7,58*,0,-2,1,66*,72*,57*
O=C(Nc1ccc2c(c1)N(S(=O)(=O)c1cccs1)CCC2)c1c(F)cccc1Cl,-1,16,21,0,·,0,·,·,·
CCc1nc(SCc2cccnc2)c2c(=O)n(C)c(=O)n(C)c2n1,-1,5,53*,-1,·,0,68*,58*,48
CCCOc1ccc(-c2cn3ccccc3n2)cc1,0,1,72*,0,5,-2,56*,88*,76*
CCOc1cc(C2Nc3ccccc3C(=O)N2c2ccccc2)c(Br)cc1OCC(=O)O (centres undefined),1,3,-100,-1,-15,0,-31,·,·
Fc1ccc(COc2ccc(Br)cc2CNCc2ccncc2)cc1,2,2,19,2,15,-1,·,·,·
CCOCCCNC(=O)CN1CCN(S(=O)(=O)c2ccc3c(c2)CCC3)CC1,-1,-2,12,1,·,0,·,·,·
O=C(Nc1nnc(-c2ccco2)s1)C1CCCCC1,0,-11,58*,0,27,-1,42,37,36
COc1cc(-c2noc(C)c2C(=O)NCCc2ccccc2)cc(OC)c1OC,-1,3,19,0,·,0,·,·,·
O=C(NC1CCCCCC1)c1ccc([N+](=O)[O-])s1,-4,14,27,·,·,0,·,·,·
C[N+]1(C)CCC(=C(c2ccccc2)c2ccccc2)CC1,0,1,13,0,·,-1,·,·,·
O=C(CSc1ccc(-c2cccnc2)nn1)Nc1ccccc1F,2,-2,3,0,-8,0,·,·,·
CC(C)[C@H](NC(=O)OCc1ccccc1)C(=O)OCC(=O)N1CCCCC1,-1,10,·,·,·,0,·,·,·
Cn1cccc1/C=C1\Cc2ccccc2C1=O,1,-17,54*,-7,2,-1,69*,·,·
O=C(c1ccco1)N1CCN(C(=S)NCc2ccc(F)cc2)CC1,-2,1,9,0,2,0,·,·,·
CCOC(=O)c1oc2ccccc2c1NC(=O)CN1CCOCC1,5,11,12,0,-9,0,·,·,·
SMILES,MC4R barr agon,MC4R antagonist,NALP3 yeast inh,Bfl-1 A1 inh,NALP1 inh,Tb MetRS inh,NALP3 yeast conf,Casp1 ASC ctr,NALP3 retest
CN(C)c1ccc(C(=O)C(=O)N2CCN(c3ccccc3)CC2)cc1,·,·,·,·,·,0,·,·,·
COc1ccc2cc3cc(C(=O)NCCN4CCN(c5ccccc5F)CC4)oc3nc2c1,-1,0,53*,2,-4,0,16,·,·
COC(=O)C(=Cc1ccccc1[N+](=O)[O-])C(=O)OC,1,4,51*,1,14,-1,63*,41,44
O=C(NC1=NCCS1)c1ccccc1OCc1ccccc1Cl,0,-6,96*,0,20,-1,99*,98*,98*
COc1cc(CC(=O)Nc2cc(S(=O)(=O)N3CCOCC3)ccc2N2CCCC2)cc(OC)c1OC,-1,6,·,·,·,-1,·,·,·
COc1cc(C2C(=O)c3ccccc3C2=O)ccc1O,0,6,66*,-4,19,1,68*,66*,46
Cc1ccccc1C(=O)Nc1cccc(NC(=S)NC(=O)c2cccs2)c1,5,9,9,0,15,-1,·,·,·
CC(c1ccccc1)N(CC(=O)NC1CCCCC1)S(=O)(=O)c1cccc(C(F)(F)F)c1 (centres undefined),0,17,15,0,40,-1,·,·,·
O=C1/C(=C\c2ccco2)SC(=S)N1c1ccc(O)cc1,-1,7,81*,0,76*,0,61*,26,32
CC1(c2nnc(-c3ccccc3)o2)CC(c2ccc(Cl)cc2)=NO1 (centres undefined),0,4,52*,1,6,0,56*,26,22
CCS(=O)(=O)N1CCC(C(=O)NCc2cc(OC)ccc2OC)CC1,0,1,5,0,41*,0,·,·,·
COc1cccc(C(=O)N2CCN(Cc3ccccn3)CC2)c1,-1,4,-2,0,-5,0,·,·,·
O=C(Nc1cccc(Cl)c1)c1ccc2c(=O)n3c(nc2c1)CCCCC3,-1,2,70*,·,1,-1,66*,·,·
O=C(COc1ccc(-n2cnnn2)cc1)Nc1ccc(F)c(Cl)c1,-2,0,12,1,·,0,·,·,·
CCCCN1C(=O)/C(=C/C=C2\SCCN2C)SC1=S,-5,-7,58*,·,4,0,48,64*,65*
O=C(Nc1ccc(Nc2ccccc2)cc1)c1ccc(Br)o1,0,-6,66*,·,-1,0,76*,76*,74*
C/C(CC(C)(C)C1CCCCC1)=N\NC(N)=S,1,6,54*,0,9,-1,20,·,·
